ChEMBL document CHEMBL1133686, “6-Aminoquinolones as new potential anti-HIV agents” (J Med Chem, 2000)
Values joined by “and” are separate entries in the source; they are usually repeats but may differ in a detail not shown here. Equal values may be shown once.

Tests used:
C8166 = test: Selectivity index in HIV-1 infected C8166 (human CD4) cells.; format: functional
Summary of the method: (§1)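 Selectivity index in C8166 cells, computed as the ratio of TC50 (concentration reducing cell growth by 50%) to EC50 (concentration reducing supernatant reverse transcriptase activity by 50% in HIV-1 IIIB-infected cultures).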

[1] = system: Human immunodeficiency virus 1; test: In vitro antiviral activity against HIV-1 IIIB in C8166 (human CD4) cells.; format: functional, organism-based; details: Human immunodeficiency virus 1, C8166
Summary of the method: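 HIV-1 IIIB infection of C8166 cells, compounds from DMSO stocks of 25 mM or higher. EC50 is the drug concentration (μM) reducing reverse transcriptase activity of culture supernatants by 50%. Syncytium formation, gp120 ELISA and cytopathic-effect reduction were also scored. Values are the mean of at least three experiments run in triplicate.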

C8166 (human) = test: In vitro toxicity to C8166 (human CD4) cells.
Herpes simplex virus 1 = test: Antiviral activity determined against herpes simplex virus type 1 (HSV-1) in vero cells; details: Herpes simplex virus 1, Vero
[2] = Toxicity which reduces cell growth by 50% against herpes simplex virus type 1 (HSV-1) in vero cells
[3] = Selectivity index expressed as ratio of TC50 (HIV-1) to EC50 (HIV-1) in C8166 cells; format: functional; summary of the method: as §1

Structure (SMILES)	SI (C8166)	EC50 [1]	TC50 (C8166 (human))	EC50 (Herpes simplex virus 1)	TC50 [2]	SI [3]
CC(C)(C)n1cc(C(=O)O)c(=O)c2cc(N)c(N3CCN(c4ncccn4)CC3)cc21	4	9.48 µM	42.6 µM			
Cc1c(N2CCC(C)CC2)c(N)cc2c(=O)c(C(=O)O)cn(C3CC3)c12	4	20 µM	80 µM			
COc1ccccc1N1CCN(c2cc3c(cc2N)c(=O)c(C(=O)O)cn3C(C)(C)C)CC1	6 and 9	3.2 µM	20 µM	33 µM	300 µM	
COc1ccc(N2CCN(c3cc4c(cc3N)c(=O)c(C(=O)O)cn4C(C)(C)C)CC2)cc1	1.4	9.5 µM	13.8 µM			
CC(C)(C)n1cc(C(=O)O)c(=O)c2cc(F)c(N3CCN(c4ccccn4)CC3)cc21	5	7.5 µM	40 µM			
CC(C)(C)n1cc(C(=O)O)c(=O)c2cc(N)c(N3CCN(c4ccccn4)CC3)cc21	4	2 µM	8.1 µM	82 µM	290 µM	
Cn1cc(C(=O)O)c(=O)c2cc(F)c(N3CCN(c4ccccn4)CC3)cc21	5	1.3 µM	7 µM			
Nc1cc2c(=O)c(C(=O)O)cn(N3CCN(c4ccccn4)CC3)c2cc1Cl	>2	500 µM	>1000 µM			
CN1CCN(c2c(F)cc3c(=O)c(C(=O)O)cn4c3c2SCC4)CC1 [RUFLOXACIN]	2	200 µM	400 µM			
CC(C)(C)n1cc(C(=O)O)c(=O)c2cc(N)c(N3CCc4ccccc4C3)cc21	2	40 µM	80 µM			
Nc1cc2c(=O)c(C(=O)O)cn(C3CC3)c2cc1N1CCN(c2ccccn2)CC1		0.7 µM	9 µM	38 µM	95 µM	
Cn1cc(C(=O)O)c(=O)c2cc(N)c(N3CCN(c4ccccn4)CC3)cc21	70	0.1 µM	7 µM	30 µM	270 µM	70
O=C(O)c1cn(C2CC2)c2cc(N3CCN(c4ccccn4)CC3)c(F)cc2c1=O	13	5 µM	65 µM			
Cc1c(N2CCc3ccccc3C2)c(N)cc2c(=O)c(C(=O)O)cn(C3CC3)c12	5	80 µM	400 µM			
CCOC(=O)c1cn(C(C)(C)C)c2cc(N3CCN(c4ccccn4)CC3)c(N)cc2c1=O	1.5	51.2 µM	77.9 µM	> 300 µM	>300 µM	
CC(C)(C)n1cc(C(=O)O)c(=O)c2cc(N)c(N3CCN(c4ccc(F)cc4)CC3)cc21	1.2	8.44 µM	10.7 µM			
Cc1c(N2CCN(c3ccccn3)CC2)c(N)cc2c(=O)c(C(=O)O)cn(C)c12	6	7.5 µM	46.2 µM			
Cc1cn([C@H]2C[C@H](N=[N+]=[N-])[C@@H](CO)O2)c(=O)[nH]c1=O [ZIDOVUDINE]	25000	0.02 µM	500 µM			
CNc1cc2c(=O)c(C(=O)O)cn(C)c2cc1N1CCN(c2ccccn2)CC1	5	3.5 µM	19.5 µM			
O=C(O)c1cn(C2CC2)c2cc(N3CCNCC3)c(F)cc2c1=O [CIPROFLOXACIN]	1.6	100 µM	160 µM			
CCOC(=O)c1cn(C)c2cc(N3CCN(c4ccccn4)CC3)c(N)cc2c1=O	1.5	37 µM	57 µM	> 300 µM	>300 µM	
